From ChEMBL document CHEMBL4196161, “Lead Optimization of 5-Aryl Benzimidazolone- and Oxindole-Based AMPA Receptor Modulators Selective for TARP γ-8” (ACS Med Chem Lett, 2018)
≈ marks a conversion by molar mass, not a printed value.

What was measured:
[1] = Apparent permeability across basolateral to apical side in MDCK-MDR1 cells at 5 uM measured after 60 mins by LC-MS/MS analysis; type: ADME, cell-based, Canis lupus familiaris; conditions: dog
In short: (§1)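 Bidirectional apparent permeability measured in Madin–Darby canine kidney cells transfected with the MDR1 (P-gp) gene; Papp reported in ×10–6 cm/s.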

[2] = Hepatic extraction ratio in human liver microsomes at 1 uM measured after 60 mins in presence of NADPH by LC-MS/MS analysis; type: ADME, microsome; conditions: read-out: ERH
In short: (§2)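 Human or rat liver microsomal stability at 1 μM; results expressed as extraction ratio, i.e. predicted hepatic clearance divided by species-specific hepatic blood flow.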

[3] = Apparent permeability across apical to basolateral side in MDCK-MDR1 cells at 5 uM measured after 60 mins by LC-MS/MS analysis; type: ADME, cell-based, Canis lupus familiaris; conditions: dog; in short: as §1
[4] = Thermodynamic solubility of the compound in fasted state simulated intestinal fluid at pH 6.5 incubated under stirred condition for 3 days; conditions: read-out: Therm_solubility
GRIA1/CACNG2 = GRIA1/CACNG2 (Homo sapiens, UniProt P42261+Q9Y698); assay: Modulation of recombinant human GluA1 flop isoform/TARPgamma2 expressed in HEK293F cells assessed as blockade of glutamate-induced calcium flux by calcium 5/6 dye based FLIPR assay; type: cell-based
In short: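 HEK-293 cells transiently expressing human GluA1o cotransfected with γ-2; FLIPR calcium-flux read-out; pIC50 reported; n = 1, run in triplicate.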

GRIA1/CACNG8 = GRIA1/CACNG8 (Homo sapiens, UniProt P42261+Q8WXS5); assay: Modulation of recombinant human GluA1 flop isoform/TARPgamma8 expressed in HEK293F cells assessed as blockade of glutamate-induced calcium flux by calcium 5/6 dye based FLIPR assay; type: cell-based
In short: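 HEK-293 cells expressing a human GluA1o-γ-8 fusion construct; FLIPR calcium-flux read-out; pIC50 reported as mean and standard deviation of at least three assays run in triplicate.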

[5] = Thermodynamic solubility of the compound in simulated gastric fluid at pH 1.6 incubated under stirred condition for 3 days; type: physicochemical; conditions: read-out: Therm_solubility
In short: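 Thermodynamic solubility (μM) determined in simulated gastric fluid at pH 1.6 and in fasted state simulated intestinal fluid at pH 6.5.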

[6] = Hepatic extraction ratio in rat liver microsomes at 1 uM measured after 60 mins in presence of NADPH by LC-MS/MS analysis; type: ADME, microsome; conditions: read-out: ERH; in short: as §2
[7] = Protein binding in human plasma assessed as unbound fraction at 1 uM measured after 6 hrs by equilibrium dialysis method; type: ADME, cell-free
In short: (§3)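 Human or rat plasma protein binding at 1 μM compound, expressed as fraction unbound (fub).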

[8] = Protein binding in rat plasma assessed as unbound fraction at 1 uM measured after 6 hrs by equilibrium dialysis method; type: ADME, cell-free; in short: as §3
[9] = Oral bioavailability in Sprague-Dawley rat at 5 mg/kg administered as single dose by LC-MS/MS analysis; type: ADME, organism-based; conditions: in vivo
In short: (§4)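 Sprague–Dawley rats (n = 3/group) given compound as a solution in 20% HP-β-CD, 1 mg/kg i.v. and 5 mg/kg p.o.; plasma pharmacokinetics derived from these arms.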

[10] = Volume of distribution at steady state in Sprague-Dawley rat at 1 mg/kg, iv or 5 mg/kg, po administered as single dose by LC-MS/MS analysis; type: ADME, organism-based; conditions: in vivo, read-out: Vdss
In short: (§5)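 Single 1 mg/kg i.v. dose as a solution to Sprague–Dawley rats (n = 3/group); vehicle 20% HP-β-CD in one study series, 1:1 PEG400/H2O in the other; plasma PK parameters derived.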

Rattus norvegicus [11] = assay: Ex vivo receptor occupancy at GluA/TARPgamma8 in po dosed Sprague-Dawley rat assessed as reduction in [3H]JNJ-56022486 receptor labeling in hippocampus measured within 10 mins by autoradiography; type: functional
[12] = Cmax in Sprague-Dawley rat at 5 mg/kg, po administered as single dose by LC-MS/MS analysis; type: ADME, organism-based; set-up: dose 5 mg/kg, route oral; conditions: in vivo; in short: as §4
[13] = Clearance in Sprague-Dawley rat at 1 mg/kg, iv administered as single dose by LC-MS/MS analysis; type: ADME, organism-based; conditions: in vivo; in short: as §5
[14] = Ratio of unbound brain to plasma concentration in Sprague-Dawley rat at 1 mg/kg, iv or 5 mg/kg, po administered as single dose by LC-MS/MS analysis; type: ADME, organism-based; conditions: brain and plasma, read-out: K(p,uu,brain)
Rattus norvegicus [15] = assay: Ex vivo receptor occupancy at GluA/TARPgamma8 in po dosed Sprague-Dawley rat assessed as brain concentration causing 50% reduction in [3H]JNJ-56022486 receptor labeling in hippocampus at Tmax by autoradiography; type: functional, organism-based
In short: (§6)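 Oral dose–response in Sprague–Dawley rats, n = 3/dose (8 doses in one study; vehicle 0.5% HPMC or 20% HP-β-CD); hippocampal occupancy measured at Tmax by ex vivo autoradiography using [3H]-12; EC50 expressed against plasma (ng/mL) or brain (ng/g) exposure, ED50 against dose.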

Rattus norvegicus [16] = assay: Ex vivo receptor occupancy at GluA/TARPgamma8 in po dosed Sprague-Dawley rat assessed as plasma concentration causing 50% reduction in [3H]JNJ-56022486 receptor labeling in hippocampus at Tmax by autoradiography; type: functional, organism-based; in short: as §6
[17] = Half life in Sprague-Dawley rat at 1 mg/kg, iv administered as single dose by LC-MS/MS analysis; type: ADME, organism-based; conditions: in vivo; in short: as §5
Rattus norvegicus [18] = assay: Ex vivo receptor occupancy at GluA/TARPgamma8 in po dosed Sprague-Dawley rat assessed as plasma concentration causing reduction in [3H]JNJ-56022486 receptor labeling in hippocampus at 10 mg/kg, po at Tmax by autoradiography; type: functional, organism-based
In short: (§7)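 Rats (Sprague–Dawley, n = 2/dose group) dosed orally with suspensions in 0.5% HPMC at 3 or 10 mg/kg; hippocampal GluA/γ-8 occupancy at Tmax by ex vivo autoradiography with [3H]12 radiotracer; brain (ng/g) and plasma (ng/mL) concentrations taken at Tmax.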

[19] = Volume of distribution at steady state in Sprague-Dawley rat at 1 mg/kg, iv administered as single dose by LC-MS/MS analysis; type: ADME, organism-based; conditions: in vivo, read-out: Vdss; in short: as §5
Rattus norvegicus [20] = assay: Ex vivo receptor occupancy at GluA/TARPgamma8 in po dosed Sprague-Dawley rat assessed as plasma concentration causing reduction in [3H]JNJ-56022486 receptor labeling in hippocampus at 3 mg/kg, po at Tmax by autoradiography; type: functional, organism-based; in short: as §7
Homo sapiens = organism: Homo sapiens; assay: Selectivity ratio of IC50 for recombinant human GluA1 flop isoform/TARPgamma2 expressed in HEK293F cells to IC50 for recombinant human GluA1 flop isoform/TARPgamma8 expressed in HEK293F cells; type: cell-based
In short: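 Calcium-flux (FLIPR) inhibition in HEK-293 cells, giving pIC50 for each receptor. For γ-8, cells expressed a human GluA1o–γ-8 fusion construct, with at least three assays run in triplicate and reported as mean ± SD. For γ-2, cells expressed human GluA1-flop cotransfected with γ-2. The ratio compares the γ-2 IC50 with the γ-8 IC50.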

Rattus norvegicus [21] = assay: Ex vivo receptor occupancy at GluA/TARPgamma8 in Sprague-Dawley rat assessed as reduction in [3H]JNJ-56022486 receptor labeling in hippocampus at 10 mg/kg, po at Tmax by autoradiography relative to control; type: functional; in short: as §7

Chain of GRIA1/CACNG2 (P42261 whole entry, canonical isoform): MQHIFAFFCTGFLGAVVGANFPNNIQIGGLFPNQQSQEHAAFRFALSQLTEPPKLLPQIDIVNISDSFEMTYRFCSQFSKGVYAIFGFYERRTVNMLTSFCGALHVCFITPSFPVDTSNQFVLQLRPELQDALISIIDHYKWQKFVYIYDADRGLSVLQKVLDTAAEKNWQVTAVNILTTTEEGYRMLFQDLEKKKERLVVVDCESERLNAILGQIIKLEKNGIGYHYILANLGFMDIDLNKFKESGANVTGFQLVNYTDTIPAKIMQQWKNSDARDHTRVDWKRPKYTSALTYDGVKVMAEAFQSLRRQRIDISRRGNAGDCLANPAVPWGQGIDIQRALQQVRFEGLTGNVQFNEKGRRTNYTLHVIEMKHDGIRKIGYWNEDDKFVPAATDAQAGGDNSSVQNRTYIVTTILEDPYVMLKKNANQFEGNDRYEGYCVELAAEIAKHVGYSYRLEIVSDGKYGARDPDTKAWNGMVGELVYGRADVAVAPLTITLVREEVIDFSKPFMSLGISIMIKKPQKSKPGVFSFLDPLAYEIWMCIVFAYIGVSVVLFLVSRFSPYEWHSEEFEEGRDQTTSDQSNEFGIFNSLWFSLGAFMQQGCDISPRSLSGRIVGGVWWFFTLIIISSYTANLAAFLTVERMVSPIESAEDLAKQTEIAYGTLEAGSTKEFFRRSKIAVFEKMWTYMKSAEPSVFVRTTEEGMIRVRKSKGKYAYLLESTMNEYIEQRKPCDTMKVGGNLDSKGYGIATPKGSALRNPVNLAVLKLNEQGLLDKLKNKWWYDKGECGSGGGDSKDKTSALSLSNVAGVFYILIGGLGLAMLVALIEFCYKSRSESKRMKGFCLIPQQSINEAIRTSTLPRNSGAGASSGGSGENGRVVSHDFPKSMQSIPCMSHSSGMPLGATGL
Chain of GRIA1/CACNG2 (Q9Y698 whole entry, canonical isoform): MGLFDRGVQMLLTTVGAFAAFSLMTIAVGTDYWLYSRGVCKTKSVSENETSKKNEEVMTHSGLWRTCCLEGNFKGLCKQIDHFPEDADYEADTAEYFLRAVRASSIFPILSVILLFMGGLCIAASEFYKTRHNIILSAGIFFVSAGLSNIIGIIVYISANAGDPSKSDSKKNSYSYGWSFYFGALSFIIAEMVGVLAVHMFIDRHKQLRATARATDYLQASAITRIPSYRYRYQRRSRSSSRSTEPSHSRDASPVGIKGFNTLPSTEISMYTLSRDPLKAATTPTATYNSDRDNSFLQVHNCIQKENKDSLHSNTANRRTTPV
Chain of GRIA1/CACNG8 (P42261 whole entry, the tested form may be a part, canonical isoform): as the sequence (P42261 whole entry, canonical isoform) above
Chain of GRIA1/CACNG8 (Q8WXS5 whole entry, the tested form may be a part, canonical isoform): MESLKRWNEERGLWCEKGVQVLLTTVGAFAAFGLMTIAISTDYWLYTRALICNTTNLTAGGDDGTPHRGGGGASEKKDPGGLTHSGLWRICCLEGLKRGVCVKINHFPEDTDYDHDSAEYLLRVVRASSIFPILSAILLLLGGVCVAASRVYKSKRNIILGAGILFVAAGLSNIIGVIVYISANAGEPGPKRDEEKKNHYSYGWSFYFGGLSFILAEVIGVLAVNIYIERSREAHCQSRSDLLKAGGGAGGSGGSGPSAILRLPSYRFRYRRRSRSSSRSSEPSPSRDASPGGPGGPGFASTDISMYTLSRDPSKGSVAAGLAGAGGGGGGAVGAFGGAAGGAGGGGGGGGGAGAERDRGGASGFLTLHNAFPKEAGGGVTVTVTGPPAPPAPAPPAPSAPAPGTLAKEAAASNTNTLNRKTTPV

Row | SMILES | Papp B→A at 1 h, 5 µM [1] | hepatic extraction ratio at 1 h, 1 µM [2] | Papp A→B at 1 h, 5 µM [3] | solubility thermodynamic at 72 h [4] | IC50 (GRIA1/CACNG2) | IC50 (GRIA1/CACNG8) | solubility thermodynamic at 72 h [5] | hepatic extraction ratio at 1 h, 1 µM [6] | other results
1 | N#Cc1cccc(Cl)c1-c1ccc2[nH]c(=O)[nH]c2c1 | 70 ×10⁻⁶ cm/s | < 0.3 | 14 ×10⁻⁶ cm/s | 5 µM (≈ 1.35 µg/mL) | > 10000 nM | 251 nM | < 4 µM | < 0.2 | –
2 | O=c1[nH]c2ccc(-c3c(Cl)cccc3Cl)cc2[nH]1 | 49 ×10⁻⁶ cm/s | < 0.3 | 26 ×10⁻⁶ cm/s | 69 µM (≈ 19.3 µg/mL) | > 10000 nM | 50.1 nM | < 4 µM | 0.3 | fraction unbound at 6 h, 1 µM [7]: 0.5; fraction unbound at 6 h, 1 µM [8]: 0.6
3 | N#CCc1cccc(Cl)c1-c1ccc2[nH]c(=O)[nH]c2c1 | 70 ×10⁻⁶ cm/s | < 0.3 | 6.6 ×10⁻⁶ cm/s | 230 µM (≈ 65.3 µg/mL) | > 10000 nM | 10 nM | 26 µM (≈ 7.38 µg/mL) | 0.6 | –
4 | O=c1[nH]c2ccc(-c3c(Cl)cccc3C3CC3)cc2[nH]1 | 18 ×10⁻⁶ cm/s | < 0.3 | 10 ×10⁻⁶ cm/s | 90 µM (≈ 25.6 µg/mL) | > 10000 nM | – | < 4 µM | 0.5 | bioavailability [9]: 121%; fraction unbound at 6 h, 1 µM [7]: 0.2; Vd [10]: 4.6 L/kg; ED50 (Rattus norvegicus [11]): 3.2 mg/kg; Cmax [12]: 502 ng/mL; clearance [13]: 21 mL/min/kg; Kp uu [14]: 0.3; EC50 (Rattus norvegicus [15]): 1611 ng/g; EC50 (Rattus norvegicus [16]): 0.486 µg/mL (≈ 1.71 µM); half-life [17]: 2.7 h
5 | COc1cccc(Cl)c1-c1ccc2[nH]c(=O)[nH]c2c1 | 50 ×10⁻⁶ cm/s | 0.3 | 26 ×10⁻⁶ cm/s | 142 µM (≈ 39 µg/mL) | > 10000 nM | 126 nM | 19 µM (≈ 5.22 µg/mL) | 0.6 | –
6 | Cc1cccc(C)c1-c1ccc2[nH]c(=O)[nH]c2c1 | 34 ×10⁻⁶ cm/s | 0.3 | 42 ×10⁻⁶ cm/s | 276 µM (≈ 65.8 µg/mL) | > 10000 nM | – | 5 µM (≈ 1.19 µg/mL) | 0.5 | bioavailability [9]: 68%; clearance [13]: 9 mL/min/kg; Kp uu [14]: 0.3
7 | Cc1cccc(Cl)c1-c1ccc2[nH]c(=O)[nH]c2c1 | 32 ×10⁻⁶ cm/s | < 0.3 | 25 ×10⁻⁶ cm/s | 146 µM (≈ 37.8 µg/mL) | > 10000 nM | 50.1 nM | < 4 µM | 0.6 | fraction unbound at 6 h, 1 µM [7]: 0.9
8 | O=C1Cc2cc(-c3c(Cl)cccc3OC(F)(F)F)cc(F)c2N1 | – | – | – | – | – | 2.51 nM | – | – | –
9 | O=c1[nH]c2ccc(-c3c(Cl)cccc3OC(F)(F)F)cc2o1 | – | – | – | – | – | 2510 nM | – | – | –
10 | Cc1cccc(C)c1-c1ccc2c(c1)CC(=O)N2 | – | – | – | – | > 10000 nM | – | – | – | –
11 | Cc1ccccc1-c1ccc2c(c1)CC(=O)N2 | – | – | – | – | > 10000 nM | 2510 nM | – | – | –
12 | Cc1cc(-c2c(Cl)cncc2OC(F)(F)F)cc2c1NC(=O)C2 | 51 ×10⁻⁶ cm/s | < 0.3 | 44 ×10⁻⁶ cm/s | 45 µM (≈ 15.4 µg/mL) | > 10000 nM | 2.51 nM | 11 µM (≈ 3.77 µg/mL) | 0.5 | Cp (Rattus norvegicus [18]): 2050 ng/mL; ED50 (Rattus norvegicus [11]): 5.4 mg/kg; clearance [13]: 37 mL/min/kg; Vd [19]: 2.7 L/kg; Cp (Rattus norvegicus [20]): 87 ng/mL; Ratio IC50 (Homo sapiens): > 1000; half-life [17]: 1.4 h; Occ (Rattus norvegicus [21]): 86%
13 | O=c1[nH]c2ccc(-c3c(Cl)cncc3Cl)cc2[nH]1 | 83 ×10⁻⁶ cm/s | < 0.3 | 16 ×10⁻⁶ cm/s | 52 µM (≈ 14.6 µg/mL) | > 10000 nM | 251 nM | 42 µM (≈ 11.8 µg/mL) | < 0.2 | –
14 | Cc1cc(-c2c(Cl)cncc2OC(F)F)cc2c1NC(=O)C2 | 66 ×10⁻⁶ cm/s | < 0.3 | 34 ×10⁻⁶ cm/s | 64 µM (≈ 20.8 µg/mL) | > 10000 nM | – | 140 µM (≈ 45.5 µg/mL) | 0.4 | clearance [13]: 19 mL/min/kg; Vd [19]: 1.9 L/kg; Ratio IC50 (Homo sapiens): > 1000; half-life [17]: 1.2 h; Occ (Rattus norvegicus [21]): 72%
